# From ChEMBL document CHEMBL1221229, “Phloroglucinol glycosides from the fresh fruits of Eucalyptus maideni” (J Nat Prod, 2010)
# Calls of active or inactive are those of the source. No cut-off for these calls is given here.
# What was measured:
# [1] = Cytotoxicity against african green monkey Vero cells after 3 days by MTT assay; type: cell-based; details: chlorocebus sabaeus, read-out: MNCC
# Method in brief: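 Confluent Vero monolayers in 96-well plates were exposed in triplicate to serial sample dilutions in DMEM with 2% FBS (pH 7.2) for 3 days. MTT (5 mg/mL in PBS) was added for 4 h, and formazan was dissolved in DMSO with OD read at 540/630 nm. The value is the maximal concentration without cytotoxic effect relative to medium control.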
# Human alphaherpesvirus 1 = assay: Antiviral activity against HSV1 infected african green monkey Vero cells assessed as reduction of plaque formation after 3 days by using crystal violet stain; type: functional, organism-based
# Method in brief: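 Vero cells in 24-well plates, grown 24 h, then infected with 30 PFU HSV-1 alongside serial sample dilutions in DMEM with 2% FBS (pH 7.2, NaHCO3/Hepes). The wells were overlaid with 1% methylcellulose medium and incubated 3 days. Monolayers were formalin-fixed and crystal violet-stained, and plaques counted by microscope. The 100% plaque-reducing concentration was read from graphic plots. Aciclovir was the positive control.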
SMILES,MNTC at 72 h [1] [µM],inhibition (Human alphaherpesvirus 1),TIC (Human alphaherpesvirus 1) [mM]
O=c1c(O[C@@H]2O[C@H](CO)[C@@H](O)[C@H](O)[C@H]2O)c(-c2ccc(O)c(O)c2)oc2cc(O)cc(O)c12 [ISOQUERCETIN],430,inactive,
O=c1cc(-c2cc(O)c(O)c(O)c2)oc2cc(O)cc(O)c12 [TRICETIN],40,inactive,
O=c1cc(-c2ccc(O)c(O[C@@H]3O[C@H](CO)[C@@H](O)[C@H](O)[C@H]3O)c2)oc2cc(O)cc(O)c12,450,inactive,
O=C[C@H](O)[C@@H](O)[C@H](O)[C@H](O)COC(=O)c1cc(O)c(O)c(O)c1,9,inactive,
CC(C)(O)C1CC=C(C(=O)O)CC1 (racemic),> 1090,inactive,
COc1c(O)cc2c(=O)oc3c(O[C@@H]4O[C@@H](C)[C@H](O)[C@@H](O)[C@H]4O)c(O)cc4c(=O)oc1c2c34,430,inactive,
O=c1c(O)c(-c2cc(O)c(O)c(O)c2)oc2cc(O)cc(O)c12 [MYRICETIN],310,,0.31
O=c1cc(-c2ccc(O)c(O)c2)oc2cc(O)cc(O)c12 [LUTEOLIN],700,inactive,
CC(C)(O)[C@H]1CC=C(C(=O)OC[C@H]2O[C@@H](OC(=O)[C@H]3CC[C@H](C(C)(C)O)CC3)[C@H](O)[C@@H](O)[C@@H]2O)CC1,,inactive,
O=c1c(O)c(-c2ccc(O)c(O)c2)oc2cc(O)cc(O)c12 [QUERCETIN],< 20,,0.33
O=c1c(O[C@@H]2O[C@H](CO)[C@@H](O)[C@H](O)[C@H]2O[C@@H]2OC[C@@H](O)[C@H](O)[C@H]2O)c(-c2ccc(O)c(O)c2)oc2cc(O)cc(O)c12,370,inactive,
O=c1cc(-c2cc(O)c(O)c(O[C@@H]3O[C@H](CO)[C@@H](O)[C@H](O)[C@H]3O)c2)oc2cc(O)cc(O)c12,430,inactive,
O=C(O)c1cc(O)c(O)c(O)c1 [GALLIC ACID],590,inactive,
CC(C)(O)[C@H]1CC=C(C(=O)OC[C@H]2O[C@@H](Oc3c(O)cc(C(=O)O)cc3O)[C@H](O)[C@@H](O)[C@@H]2O)CC1,,inactive,
CC(C)(O)[C@H]1CC=C(C(=O)OC[C@H]2O[C@@H](Oc3cc(C(=O)O)cc(O)c3O)[C@H](O)[C@@H](O)[C@@H]2O)CC1,,inactive,
COc1cc([C@@H]2c3cc(O)c(OC)cc3C[C@H](CO)[C@H]2CO[C@@H]2O[C@H](CO)[C@@H](O)[C@H](O)[C@H]2O)ccc1O,,inactive,
